Assay results from different studies.
Compare with care: the assays were run in different laboratories. ≈ marks a conversion by molar mass, not a printed value.

Compound | organism | assay | system | setting | quantity | result
Cc1ccc(-n2cc(COc3cc(C(C)C)ccc3C)nn2)cc1 | Klebsiella pneumoniae | microbial growth, broth dilution | ATCC700603 |  | IC50 | 246 µg/mL (≈ 766 µM)
O=C1NC(=S)N/C1=C\c1c2ccccc2c(-c2ccc(N(c3ccccc3)c3ccccc3)cc2)c2ccccc12 | Streptococcus pneumoniae | microbial killing, broth dilution | ATCC49619 |  | MBC | > 1000 µg/mL
CC(C)(NC(=O)c1cc2c(F)cc(F)cc2[nH]1)c1cn(Cc2cccc(Cl)c2)nn1 | Cryptosporidium parvum | parasite growth, imaging | HCT-8 | 11 µM, 72 h, intracellular | inhibition | ~30%
Cc1ccc(C(C)C)cc1OCc1cn(-c2ccc(S(N)(=O)=O)cc2)nn1 | Klebsiella pneumoniae | microbial growth, broth dilution | ATCC700603 |  | IC50 | 602 µg/mL (≈ 1560 µM)
CC(C)(NC(=O)c1cc2c(F)cc(F)cc2[nH]1)c1cn(Cc2ccc(Cl)c(Cl)c2)nn1 | Cryptosporidium parvum | parasite growth, imaging | HCT-8 | 11 µM, 72 h, intracellular | inhibition | ~30%
O=C(O)CN1C(=O)/C(=C/c2ccc(-c3ccc(N(c4ccccc4)c4ccccc4)cc3)c3ccccc23)NC1=S | Streptococcus pneumoniae | microbial killing, broth dilution | ATCC49619 |  | MBC | > 1000 µg/mL
O=C(O)CCc1ccc(O)cc1 | Cryptosporidium parvum | parasite growth, imaging | HCT-8 | 1 mM, 24 h, intracellular | activity vs control | 90.5%
N#CC(=Cc1ccc(Cl)cc1)C1=NC(=O)C(=Cc2cn(-c3ccccc3)nc2-c2ccccc2)S1 | Klebsiella pneumoniae | microbial growth, well diffusion |  | 100000 µg/mL | inhibition zone | 21 mm
O=C(O)CN1C(=O)/C(=C/c2c3ccccc3c(-c3ccc(N(c4ccccc4)c4ccccc4)cc3)c3ccccc23)SC1=S | Streptococcus pneumoniae | microbial growth, broth dilution | ATCC49619 |  | MIC | > 1000 µg/mL
CN(C)CC(=O)O | Cryptosporidium parvum | parasite growth, imaging | HCT-8 | 1 mM, 24 h, intracellular | activity vs control | 105%
COc1ccc(-n2cc(COC3=CC(=O)c4ccccc4C3=O)nn2)cc1 | Klebsiella pneumoniae | microbial growth, broth dilution | ATCC700603 |  | IC50 | 137 µg/mL (≈ 379 µM)
CNCC(=O)O | Cryptosporidium parvum | parasite growth, imaging | HCT-8 | 1 mM, 24 h, intracellular | activity vs control | 98%
Clc1ccc(-n2cc(COc3cccc4cccnc34)nn2)cc1 | Klebsiella pneumoniae | microbial growth, broth dilution | ATCC700603 |  | IC50 | 554 µg/mL (≈ 1650 µM)
CC(C)(NC(=O)c1cc2c(Cl)cc(Cl)cc2[nH]1)c1cn(Cc2ccccc2Cl)nn1 | Cryptosporidium parvum | parasite growth, imaging | HCT-8 | 11 µM, 72 h, intracellular | inhibition | > 60%
Oc1ccc2cc[nH]c2c1 | Cryptosporidium parvum | parasite growth | HCT-8 | 24 h, intracellular | EC50 | 722 µM
Cc1ccc(C(C)C)cc1OS(=O)(=O)c1ccccc1 | Klebsiella pneumoniae | microbial growth, broth dilution | ATCC700603 |  | IC50 | 117 µg/mL

Compound | organism | assay | system | setting | quantity | result
CCOC(=O)c1c(N)csc1-c1cn(-c2ccccc2)nc1-c1ccccc1 | Klebsiella pneumoniae | microbial growth, well diffusion |  | 100000 µg/mL | inhibition zone | 22 mm
COc1cccc2cc[nH]c12 | Cryptosporidium parvum | parasite growth | HCT-8 | 24 h, intracellular | EC90 | 682 µM
O=C1C=C(OCc2cn(-c3ccc(Cl)cc3)nn2)C(=O)c2ccccc21 | Klebsiella pneumoniae | microbial growth, broth dilution | ATCC700603 |  | IC50 | 348 µg/mL (≈ 951 µM)
CCOC(=O)c1c(N)csc1-c1cn(-c2ccccc2)nc1-c1ccc(C)cc1 | Klebsiella pneumoniae | microbial killing, broth dilution |  |  | MBC | 0.25 µg/mL (≈ 0.62 µM)
O=C1NC(=S)N/C1=C\c1ccc(-c2ccc(N(c3ccccc3)c3ccccc3)cc2)cc1 | Streptococcus pneumoniae | microbial killing, broth dilution | ATCC49619 |  | MBC | > 1000 µg/mL
N#CC(=Cc1cn(-c2ccccc2)nc1-c1ccccc1)C1=NC(=O)CS1 | Klebsiella pneumoniae | microbial growth, well diffusion |  | 100000 µg/mL | inhibition zone | 27 mm
Cc1ccc(-n2cc(COc3cccc4cccnc34)nn2)cc1 | Klebsiella pneumoniae | microbial growth, broth dilution | ATCC700603 |  | IC50 | 268 µg/mL (≈ 849 µM)
O=c1[nH]cnc2nc[nH]c12 | Cryptosporidium parvum | parasite growth, imaging | HCT-8 | 1 mM, 24 h, intracellular | activity vs control | 106%
O=C(O)CN1C(=O)/C(=C/c2ccc(-c3ccc(N(c4ccccc4)c4ccccc4)cc3)cc2)SC1=S | Streptococcus pneumoniae | microbial growth, broth dilution | ATCC49619 |  | MIC | 15.6 µg/mL (≈ 29.8 µM)
NCCCCNCCCN | Cryptosporidium parvum | parasite growth, imaging | HCT-8 | 1 mM, 24 h, intracellular | activity vs control | 100%
CN[C@H](CC(C)C)C(=O)N[C@H]1C(=O)N[C@@H](CC(N)=O)C(=O)N[C@H]2C(=O)N[C@H]3C(=O)N[C@H](C(=O)N[C@H](C(=O)O)c4cc(O)cc(O)c4-c4cc3ccc4O)[C@H](O)c3ccc(c(Cl)c3)Oc3cc2cc(c3O[C@@H]2O[C@H](CO)[C@@H](O)[C@H](O)[C@H]2O[C@H]2C[C@](C)(N)[C@H](O)[C@H](C)O2)Oc2ccc(cc2Cl)[C@H]1O | Streptococcus pneumoniae | microbial growth, broth dilution | ATCC49619 |  | MIC | 0.24 µg/mL (≈ 0.166 µM)
Cc1c(NN=C2SC(CC#N)=NC2=O)c(=O)n(-c2ccccc2)n1C | Klebsiella pneumoniae | microbial growth, well diffusion |  | 100000 µg/mL | inhibition zone | 15 mm
O=C1NC(=S)N/C1=C\c1ccc(-c2ccc(N(c3ccccc3)c3ccccc3)cc2)c2ccccc12 | Streptococcus pneumoniae | microbial growth, broth dilution | ATCC49619 |  | MIC | > 1000 µg/mL
Fc1ccc(-n2cc(COc3cccc4cccnc34)nn2)cc1 | Klebsiella pneumoniae | microbial growth, broth dilution | ATCC700603 |  | IC50 | 1230 µg/mL (≈ 3830 µM)
NCCCCC(=O)O | Cryptosporidium parvum | parasite growth, imaging | HCT-8 | 1 mM, 24 h, intracellular | activity vs control | 102%
O=C(O)CN1C(=O)/C(=C/c2ccc(-c3ccc(N(c4ccccc4)c4ccccc4)cc3)cc2)NC1=S | Streptococcus pneumoniae | microbial growth, broth dilution | ATCC49619 |  | MIC | 62.5 µg/mL (≈ 124 µM)
